Reference: ChEMBL document CHEMBL4196056, “Zirconium catalyzed synthesis of 2-arylidene Indan-1,3-diones and evaluation of their inhibitory activity against NS2B-NS3 WNV protease” (Eur J Med Chem, 2018)
pEC50, pIC50, pKi: −log10 of the molar value. Each block holds one molecule with its values, some of them ahead of it. Active and inactive are the calls of the source. No cut-off for these calls is given here.

Legend:
West Nile virus [1] = assay: Inhibition of recombinant West Nile virus NS2B-NS3 protease at 16 umol/L using pERTKR-AMC as substrate preincubated for 30 mins followed by substrate addition by fluorescence assay
Summary of the method: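 Single-point screen of purified, pre-activated recombinant WNV NS2B-NS3 at 1 ng µL-1 final, in 50 mmol L-1 Tris with 30% glycerol, pH 9.5, and 1% DMSO final. Enzyme and compound (16 µmol L-1 final) were held 30 min at 21-22 °C before pERTKR-AMC was added. Fluorescence (ex 360/em 460 nm) was read continuously, with buffer/DMSO as negative control. Triplicate wells in three independent experiments; one-way ANOVA.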

[2] = Cytotoxicity against African green monkey Vero cells after 24 hrs by MTT assay; assay type: cell-based; details: chlorocebus sabaeus
Summary of the method: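 Vero cells (5 x 10^4/well) were exposed for 24 h at 37 °C to eight concentrations (4-1000 µmol L-1) in MEM with 2% FBS and 1% DMSO. MTT was added for 4 h, formazan was dissolved in DMSO, and absorbance was read at 550 nm. CC50 was derived by curve fitting.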

[3] = Selectivity index, ratio of CC50 for African green monkey Vero cells to EC50 for Dengue virus 3 infected in African green monkey Vero cells; assay type: toxicity; details: Vero cells infected with Dengue virus 3, read-out: Ratio CC50/EC50
Summary of the method: (§1)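 Selectivity index calculated as CC50 from the 24 h Vero MTT assay divided by EC50 from the virucidal plaque-reduction assay for each DENV serotype.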

[4] = Non-competitive inhibition of recombinant West Nile virus NS2B-NS3 protease using pERTKR-AMC as substrate preincubated for 30 mins followed by substrate addition by Lineweaver-Burk plot analysis
Summary of the method: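 Kinetic series with WNV protease at 37.04 nmol L-1 (1 ng µL-1), inhibitor at 2, 4 and 8 µmol L-1, and pERTKR-AMC at five levels ([…] as printed). Fluorescence was read every 30 s in triplicate wells, and velocities (RFU/min) were computed for each substrate/inhibitor pair. Ki came from nonlinear enzyme-kinetics regression.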

[5] = (§2) Inhibition of recombinant West Nile virus NS2B-NS3 protease using pERTKR-AMC as substrate preincubated for 30 mins followed by substrate addition by fluorescence assay
Summary of the method: (§3)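 Same protease format (1 ng µL-1 enzyme, Tris/30% glycerol pH 9.5, 30 min preincubation at 21-22 °C, pERTKR-AMC, ex 360/em 460 nm). Eight inhibitor concentrations spanning 66-0.5 µmol L-1 were tested, with reads every 30 s for 5 min. Triplicate wells in three independent experiments; IC50 from four-parameter nonlinear regression (Hill slope).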

West Nile virus [6] = assay: as §2; summary of the method: as §3
[7] = Selectivity index, ratio of CC50 for African green monkey Vero cells to EC50 for Dengue virus 2 infected in African green monkey Vero cells; assay type: toxicity; details: Vero cells infected with Dengue virus 2, read-out: Ratio CC50/EC50; summary of the method: as §1
dengue virus type 1 = assay: Antiviral activity against Dengue virus 1 infected in African green monkey Vero cells assessed as decrease in viral infection preincubated for 1 hr followed by cell addition and subsequent incubation for 1 hr and measured after 5 to 6 days by crystal violet staining-based assay; assay type: functional, organism-based
Summary of the method: (§4)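 Virucidal plaque-reduction format. Virus suspension (50-100 PFU) was mixed 1:1 with compound at 3, 6, 12, 25, 50 or 100 µmol L-1 and held 1 h at 37 °C. The mixture went onto Vero monolayers (8 x 10^5 cells/well) for 1 h adsorption with shaking, then a 3% CMC overlay in 2x DMEM with 2% FBS for 5-6 days. Cells were formaldehyde-fixed and crystal violet-stained, plaques were counted, and EC50 came from nonlinear regression.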

dengue virus type 3 = assay: Antiviral activity against Dengue virus 3 infected in African green monkey Vero cells assessed as decrease in viral infection preincubated for 1 hr followed by cell addition and subsequent incubation for 1 hr and measured after 5 to 6 days by crystal violet staining-based assay; assay type: functional, organism-based; summary of the method: as §4
dengue virus type 2 = assay: Antiviral activity against Dengue virus 2 infected in African green monkey Vero cells assessed as decrease in viral infection preincubated for 1 hr followed by cell addition and subsequent incubation for 1 hr and measured after 5 to 6 days by crystal violet staining-based assay; assay type: functional, organism-based; summary of the method: as §4
dengue virus type 4 = assay: Antiviral activity against Dengue virus 4 infected in African green monkey Vero cells assessed as decrease in viral infection preincubated for 1 hr followed by cell addition and subsequent incubation for 1 hr and measured after 5 to 6 days by crystal violet staining-based assay; assay type: functional, organism-based; summary of the method: as §4
[8] = Selectivity index, ratio of CC50 for African green monkey Vero cells to EC50 for Dengue virus 1 infected in African green monkey Vero cells; assay type: toxicity; details: Vero cells infected with Dengue virus 1, read-out: Ratio CC50/EC50; summary of the method: as §1
[9] = Selectivity index, ratio of CC50 for African green monkey Vero cells to EC50 for Dengue virus 4 infected in African green monkey Vero cells; assay type: toxicity; details: Vero cells infected with Dengue virus 4, read-out: Ratio CC50/EC50; summary of the method: as §1

Structure (SMILES): O=C1C(=Cc2ccc3c(c2)OCO3)C(=O)c2ccccc21
inhibition (West Nile virus [1]): inactive

Structure (SMILES): COc1cc(C=C2C(=O)c3ccccc3C2=O)cc(OC)c1O
inhibition (West Nile virus [1]): Active

Structure (SMILES): COc1ccc(C=C2C(=O)c3ccccc3C2=O)cc1O
inhibition (West Nile virus [1]): Active

Structure (SMILES): COc1ccc(C=C2C(=O)c3ccccc3C2=O)cc1OC
inhibition (West Nile virus [1]): inactive

Structure (SMILES): COc1cc(C=C2C(=O)c3ccccc3C2=O)ccc1O
inhibition (West Nile virus [1]): Active

Structure (SMILES): O=C1C(=Cc2ccco2)C(=O)c2ccccc21
inhibition (West Nile virus [1]): inactive

Structure (SMILES): COc1cc(C=C2C(=O)c3ccccc3C2=O)cc(OC)c1OC
inhibition (West Nile virus [1]): inactive

Now from value to molecule, other results behind:

inhibition (West Nile virus [1]): inactive
Structure (SMILES): O=C1C(=Cc2ccc([N+](=O)[O-])cc2)C(=O)c2ccccc21

pIC50 [5]: 5.52
inhibition (West Nile virus [6]): Dose-dependent effect
pEC50 (dengue virus type 1): 5.10
pEC50 (dengue virus type 3): 5.74
inhibition (West Nile virus [1]): 100%
pEC50 (dengue virus type 2): 4.69
pEC50 (dengue virus type 4): 4.52
Structure (SMILES): O=C1C(=Cc2ccc(O)c(O)c2)C(=O)c2ccccc21
CC50 at 24 h [2]: 268 µM
selectivity ratio [3]: 147
pKi [4]: 5.90
selectivity ratio [7]: 13
selectivity ratio [8]: 34
selectivity ratio [9]: 9

inhibition (West Nile virus [1]): inactive
Structure (SMILES): COc1ccc(C=C2C(=O)c3ccccc3C2=O)cc1

inhibition (West Nile virus [1]): inactive
Structure (SMILES): O=C1C(=Cc2ccc(F)cc2)C(=O)c2ccccc21

pIC50 [5]: 4.96
inhibition (West Nile virus [6]): Dose-dependent effect
pEC50 (dengue virus type 1): 4.33
pEC50 (dengue virus type 3): 4.68
inhibition (West Nile virus [1]): 41%
pEC50 (dengue virus type 2): 4.41
pEC50 (dengue virus type 4): 4.25
Structure (SMILES): O=C1C(=Cc2ccc(O)cc2)C(=O)c2ccccc21
CC50 at 24 h [2]: 89.7 µM
selectivity ratio [3]: 4
pKi [4]: 4.91
selectivity ratio [7]: 2
selectivity ratio [8]: 2
selectivity ratio [9]: 2

inhibition (West Nile virus [1]): inactive
Structure (SMILES): N#Cc1ccc(C=C2C(=O)c3ccccc3C2=O)cc1

inhibition (West Nile virus [1]): inactive
Structure (SMILES): O=C1C(=Cc2ccccc2)C(=O)c2ccccc21

inhibition (West Nile virus [1]): inactive
Structure (SMILES): CN(C)c1ccc(C=C2C(=O)c3ccccc3C2=O)cc1

inhibition (West Nile virus [1]): inactive
Structure (SMILES): O=C1C(=Cc2ccc(Br)cc2)C(=O)c2ccccc21
